Reference: PubChem BioAssay AID624290 (Broad Institute, 2012)
Calls of active or inactive are those of the source.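 How the source made its calls: active means compounds dimming the MITF-driven luciferase signal, with fitted AC50 at most twice the top tested dose; inconclusive means flat curves with moderate signal drop, or poor-quality fits; inactive means the rest.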

Experiment: decrease of TRPM1 reporter luminescence in SK-MEL-5 – cell-based, dry powder samples, set 2, MITF inhibitor project, dose response (AID 624290)
Conditions: SK-MEL-5 TRPM1-promoter luciferase reporter, 24 h; at 35 µM (top of the series)
Procedure, shortened: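 System: TRPM1 promoter–luciferase reporter stably expressed in SK-MEL-5 melanoma cells / Schedule: 24 h compound exposure at 37 °C / Measured by: luciferase luminescence with SteadyGlo reagent, 5 min room-temperature incubation / Evaluation: luminescence change reflecting TRPM1 promoter activity, decrease as inhibition / Controls: parthenolide positive control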

O=C(NC1=C(N2CCCCC2)C(=O)c2ccccc2C1=O)c1ccc(Br)cc1
activity change, negative = inhibition: -0.221% (inactive)
